Test results reported in PMC5589077 (ACS chemical neuroscience, 2015).
Where two headings read alike, the source gives them in different places.

Tests used:
[1] = pretreatment with nonreinforcing doses, without affecting motor function; cited from earlier work
[2] = test system: α4β2*-nAChR; conditions: rat striatal synaptosomes, cited from earlier work
[3] = target: α6β2*-nAChR; conditions: read-out: Ki, striatal α6β2*-nAChR; monkey; cited from earlier work
[4] = test system: α4β2*-nAChR; conditions: monkey striatal synaptosomes, cited from earlier work
[5] = test system: α6β2*-nAChR; conditions: rat striatal synaptosomes; cited from earlier work
[6] = test system: α6β2*-nAChR; conditions: monkey striatal synaptosomes; cited from earlier work
[7] = target: α6β2*-nAChR in α5KO (Mus musculus, UniProt Q9ERK7+Q9R0W9); format: cell-based
α6β2*-nAChR in α5KO, sequence (Q9R0W9 26-494): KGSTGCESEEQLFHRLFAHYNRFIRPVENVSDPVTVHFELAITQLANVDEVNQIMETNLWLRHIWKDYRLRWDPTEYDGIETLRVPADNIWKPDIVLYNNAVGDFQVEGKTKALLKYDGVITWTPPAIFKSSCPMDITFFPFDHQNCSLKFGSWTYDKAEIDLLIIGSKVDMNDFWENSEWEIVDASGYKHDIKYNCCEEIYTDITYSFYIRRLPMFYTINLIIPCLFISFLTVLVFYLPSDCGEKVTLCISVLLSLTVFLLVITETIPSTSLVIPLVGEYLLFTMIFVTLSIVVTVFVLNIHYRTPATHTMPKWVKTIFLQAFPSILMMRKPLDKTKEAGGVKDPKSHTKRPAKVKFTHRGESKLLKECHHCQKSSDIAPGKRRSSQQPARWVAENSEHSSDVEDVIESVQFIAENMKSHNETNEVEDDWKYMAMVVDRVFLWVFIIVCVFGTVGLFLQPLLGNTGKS
α6β2*-nAChR in α5KO, sequence (Q9ERK7 26-501): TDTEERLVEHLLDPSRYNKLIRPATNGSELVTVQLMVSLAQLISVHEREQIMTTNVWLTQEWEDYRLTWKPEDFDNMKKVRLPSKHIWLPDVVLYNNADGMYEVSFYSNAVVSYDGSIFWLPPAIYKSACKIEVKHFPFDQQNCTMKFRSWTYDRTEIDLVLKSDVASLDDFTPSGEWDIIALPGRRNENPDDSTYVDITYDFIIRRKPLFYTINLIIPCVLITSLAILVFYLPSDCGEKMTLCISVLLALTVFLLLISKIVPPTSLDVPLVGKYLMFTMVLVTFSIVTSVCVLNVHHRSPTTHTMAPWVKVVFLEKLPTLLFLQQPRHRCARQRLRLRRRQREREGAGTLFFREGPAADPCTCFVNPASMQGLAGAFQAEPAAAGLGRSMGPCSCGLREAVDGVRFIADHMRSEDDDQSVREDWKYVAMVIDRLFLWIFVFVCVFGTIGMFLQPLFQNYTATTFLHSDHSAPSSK

[8] = target: T1, α6β2*-nAChR (Mus musculus, UniProt Q9ERK7+Q9R0W9); conditions: read-out: binding Ki, α6β2; [125I]epibatidine; striatum and olfactory tubercle membranes from α4KO mice
T1 sequence (Q9ERK7 26-501): as above
T1 sequence (Q9R0W9 26-494): as the sequence (Q9R0W9 26-494) above

[9] = 62 receptor/enzyme screen; format: binding; conditions: 10 μM
Procedure, shortened: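 Profiling in a 62-target radioligand and enzyme panel. Test compound was run at 100 nM and 10 000 nM, in duplicate. The work was done by a contractor to the NIDA Addiction Treatment Discovery Program.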

[10] = target: DAD1 (Homo sapiens, UniProt P21728); test: off-target radioligand binding assay; conditions: 10 μM
[11] = test system: mouse; conditions: cited from earlier work
[12] = test system: mouse; conditions: cited from earlier work; remark: listed apart in the source
[13] = target: 5HT2C (Homo sapiens, UniProt P28335); test: off-target radioligand binding assay; conditions: 10 μM
[14] = target: DAD2 (Homo sapiens, UniProt P14416); test: off-target radioligand binding assay; conditions: 10 μM
[15] = target: T1, α6β2*-nAChR; format: cell-based; conditions: 10 μM (+) PHT or 100 μM (−) PHT compared to 10 μM nic response
[16] = test system: ICR mice; test: blockade of nicotine-induced CPP; format: in vivo, mouse; conditions: pretreatment 0.05 mg/kg, 15 min before nicotine 0.5 mg/kg s.c.
Procedure, shortened: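 Male ICR mice, 8–10 weeks old, n = 8 per group, in an unbiased three-chamber CPP. Day 1: 5 min habituation, then a 15 min baseline, with the paired side randomised. Days 2–4: two 20 min sessions daily, ≥5 h apart, nicotine 0.5 mg/kg s.c. (saline, free base) versus saline. Test compound or vehicle s.c. 15 min before nicotine. Day 5 retest.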

[17] = test system: mouse; conditions: cited from earlier work; remark: listed apart in the source
[18] = target: α4β2*-nAChR in α5KO (Mus musculus, UniProt O70174+Q9ERK7); format: cell-based
α4β2*-nAChR in α5KO, sequence (O70174 31-629): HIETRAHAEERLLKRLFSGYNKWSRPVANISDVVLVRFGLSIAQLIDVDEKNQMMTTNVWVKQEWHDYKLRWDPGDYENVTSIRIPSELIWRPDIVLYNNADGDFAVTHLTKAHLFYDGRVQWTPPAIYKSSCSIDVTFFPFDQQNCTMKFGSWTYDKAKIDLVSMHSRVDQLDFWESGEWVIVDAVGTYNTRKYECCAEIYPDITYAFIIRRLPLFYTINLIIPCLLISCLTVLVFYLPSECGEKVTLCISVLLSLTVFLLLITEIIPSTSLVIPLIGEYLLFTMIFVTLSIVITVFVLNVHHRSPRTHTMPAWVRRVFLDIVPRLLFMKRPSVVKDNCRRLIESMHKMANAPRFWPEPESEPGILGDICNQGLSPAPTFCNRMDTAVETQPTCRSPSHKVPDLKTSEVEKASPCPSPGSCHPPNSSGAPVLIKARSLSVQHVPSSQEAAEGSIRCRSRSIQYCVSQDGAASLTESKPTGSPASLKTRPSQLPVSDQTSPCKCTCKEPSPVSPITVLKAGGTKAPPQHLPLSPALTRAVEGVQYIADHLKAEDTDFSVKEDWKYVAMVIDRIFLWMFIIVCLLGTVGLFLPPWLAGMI
α4β2*-nAChR in α5KO, sequence (Q9ERK7 26-501): as the sequence (Q9ERK7 26-501) above

[19] = target: DAT (Homo sapiens, UniProt Q01959); test: off-target radioligand binding assay; conditions: 10 μM
[20] = target: DAD3 (Homo sapiens, UniProt P35462); test: off-target radioligand binding assay; conditions: 10 μM
DAD3, sequence (P35462 whole entry): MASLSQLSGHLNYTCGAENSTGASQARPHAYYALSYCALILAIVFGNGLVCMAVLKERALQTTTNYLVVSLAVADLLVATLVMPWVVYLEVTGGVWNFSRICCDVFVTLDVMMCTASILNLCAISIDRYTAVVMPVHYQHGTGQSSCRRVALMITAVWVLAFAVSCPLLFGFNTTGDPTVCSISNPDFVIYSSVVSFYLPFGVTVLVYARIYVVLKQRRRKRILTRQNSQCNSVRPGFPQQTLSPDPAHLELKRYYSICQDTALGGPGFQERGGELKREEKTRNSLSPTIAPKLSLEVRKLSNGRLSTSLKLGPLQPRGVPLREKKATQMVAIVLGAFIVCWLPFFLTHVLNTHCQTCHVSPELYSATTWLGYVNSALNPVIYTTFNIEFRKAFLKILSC

[21] = target: SERT (Homo sapiens, UniProt P31645); test: off-target radioligand binding assay; conditions: 10 μM
[22] = target: nAChRs; conditions: read-out: Ki for inhibition of [3H]epibatidine binding to nAChRs; cited from earlier work
[23] = test system: α4β2*-nAChR; format: cell-based, mouse; conditions: 10 μM (+) PHT or 100 μM (−) PHT compared to 10 μM nic response
[24] = target: μ opioid receptor (Homo sapiens, UniProt P35372); test: off-target radioligand binding assay; conditions: 10 μM
[25] = target: rat α7-nAChR (Rattus norvegicus, UniProt Q05941); format: cell-based
rat α7-nAChR, sequence (Q05941 23-502): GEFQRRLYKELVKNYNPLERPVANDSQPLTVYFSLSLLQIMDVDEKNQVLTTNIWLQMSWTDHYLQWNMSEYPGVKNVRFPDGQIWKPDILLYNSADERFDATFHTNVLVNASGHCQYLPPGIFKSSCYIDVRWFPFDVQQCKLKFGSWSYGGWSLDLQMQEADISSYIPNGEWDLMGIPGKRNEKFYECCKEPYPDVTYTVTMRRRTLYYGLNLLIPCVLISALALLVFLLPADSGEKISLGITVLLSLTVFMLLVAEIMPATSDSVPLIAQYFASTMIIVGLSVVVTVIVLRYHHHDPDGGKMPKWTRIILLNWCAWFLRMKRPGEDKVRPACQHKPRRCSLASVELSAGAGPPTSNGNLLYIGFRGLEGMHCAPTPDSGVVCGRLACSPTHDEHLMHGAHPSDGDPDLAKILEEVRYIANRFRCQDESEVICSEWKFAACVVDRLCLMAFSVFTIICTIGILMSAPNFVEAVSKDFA

[26] = test system: mouse; conditions: cited from earlier work; remark: listed apart in the source
[27] = target: NET (Homo sapiens, UniProt P23975); test: off-target radioligand binding assay; conditions: 10 μM
Procedure, shortened: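 Inhibition of specific [125I]RTI-55 binding to the norepinephrine transporter, with test compound at 10 μM. The screen was run by a NIDA drug-discovery program contractor.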

[28] = target: rat α3β4-nAChR (Rattus norvegicus, UniProt P04757+P12392); format: cell-based
rat α3β4-nAChR, sequence (P12392 21-495): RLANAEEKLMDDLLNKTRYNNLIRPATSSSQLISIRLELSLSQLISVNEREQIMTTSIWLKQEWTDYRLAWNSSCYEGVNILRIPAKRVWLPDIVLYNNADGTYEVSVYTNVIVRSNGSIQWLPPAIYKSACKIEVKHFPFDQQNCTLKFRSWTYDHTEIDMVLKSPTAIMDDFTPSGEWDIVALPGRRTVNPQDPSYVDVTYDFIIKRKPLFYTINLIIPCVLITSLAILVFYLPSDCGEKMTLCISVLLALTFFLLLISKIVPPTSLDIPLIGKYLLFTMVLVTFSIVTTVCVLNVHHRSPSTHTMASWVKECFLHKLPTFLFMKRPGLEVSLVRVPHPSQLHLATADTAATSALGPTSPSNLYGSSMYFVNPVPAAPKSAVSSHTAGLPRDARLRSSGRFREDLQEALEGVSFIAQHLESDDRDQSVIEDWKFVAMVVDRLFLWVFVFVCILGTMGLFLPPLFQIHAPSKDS
rat α3β4-nAChR, sequence (P04757 26-499): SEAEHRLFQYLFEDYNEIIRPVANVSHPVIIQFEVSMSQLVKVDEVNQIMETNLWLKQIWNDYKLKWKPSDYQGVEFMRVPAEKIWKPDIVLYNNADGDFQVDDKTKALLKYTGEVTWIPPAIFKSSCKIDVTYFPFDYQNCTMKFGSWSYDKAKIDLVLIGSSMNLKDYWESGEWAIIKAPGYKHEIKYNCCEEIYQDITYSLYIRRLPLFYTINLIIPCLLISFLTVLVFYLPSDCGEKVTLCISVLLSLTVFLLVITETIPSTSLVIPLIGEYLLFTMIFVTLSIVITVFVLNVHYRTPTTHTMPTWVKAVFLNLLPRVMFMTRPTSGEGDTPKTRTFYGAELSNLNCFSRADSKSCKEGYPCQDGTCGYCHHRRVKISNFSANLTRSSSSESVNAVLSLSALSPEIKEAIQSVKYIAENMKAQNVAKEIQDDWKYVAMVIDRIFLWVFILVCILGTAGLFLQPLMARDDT

[29] = target: 5HT2A (Homo sapiens, UniProt P28223); test: off-target radioligand binding assay; conditions: 10 μM
5HT2A, sequence (P28223 whole entry): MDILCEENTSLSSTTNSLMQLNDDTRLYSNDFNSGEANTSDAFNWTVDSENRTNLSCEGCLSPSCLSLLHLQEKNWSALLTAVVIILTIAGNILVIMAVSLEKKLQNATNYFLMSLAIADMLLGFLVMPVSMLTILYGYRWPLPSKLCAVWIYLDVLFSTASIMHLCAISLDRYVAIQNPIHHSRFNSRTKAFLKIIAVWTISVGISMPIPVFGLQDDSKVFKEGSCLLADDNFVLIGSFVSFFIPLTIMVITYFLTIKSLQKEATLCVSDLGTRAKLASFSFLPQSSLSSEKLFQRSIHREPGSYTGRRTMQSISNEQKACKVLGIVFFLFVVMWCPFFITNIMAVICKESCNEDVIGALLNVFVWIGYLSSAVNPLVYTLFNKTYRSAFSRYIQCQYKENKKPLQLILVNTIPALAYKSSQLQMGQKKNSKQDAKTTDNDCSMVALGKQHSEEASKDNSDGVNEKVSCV

[30] = target: 5HT1A (Homo sapiens, UniProt P08908); test: off-target radioligand binding assay; conditions: 10 μM
[31] = target: rat α4β2-nAChR (Rattus norvegicus, UniProt P09483+P12390); format: cell-based
rat α4β2-nAChR, sequence (P12390 25-500): as the sequence (Q9ERK7 26-501) above, with T350A, M371V, Q379R, A383T, L387P, M391V, I449V, S468P counted along it
rat α4β2-nAChR, sequence (P09483 31-630): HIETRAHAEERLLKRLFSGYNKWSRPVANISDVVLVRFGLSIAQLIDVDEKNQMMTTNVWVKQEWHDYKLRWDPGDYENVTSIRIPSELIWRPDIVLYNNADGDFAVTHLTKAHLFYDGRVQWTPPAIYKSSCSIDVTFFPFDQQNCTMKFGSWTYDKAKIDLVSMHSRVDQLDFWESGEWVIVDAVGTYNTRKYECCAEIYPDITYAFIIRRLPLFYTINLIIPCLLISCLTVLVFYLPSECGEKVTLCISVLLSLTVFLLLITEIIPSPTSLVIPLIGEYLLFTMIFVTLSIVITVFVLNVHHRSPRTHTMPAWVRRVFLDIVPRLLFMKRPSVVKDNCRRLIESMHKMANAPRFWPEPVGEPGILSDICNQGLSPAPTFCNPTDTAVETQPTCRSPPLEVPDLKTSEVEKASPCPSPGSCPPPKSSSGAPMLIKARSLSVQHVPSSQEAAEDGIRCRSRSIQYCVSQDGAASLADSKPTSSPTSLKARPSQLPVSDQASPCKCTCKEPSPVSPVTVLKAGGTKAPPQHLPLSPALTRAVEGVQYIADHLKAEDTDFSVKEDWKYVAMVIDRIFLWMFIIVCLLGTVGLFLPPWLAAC

[32] = test system: ICR mice; test: conditioned place preference; format: in vivo, mouse; conditions: all doses tested, s.c.
Procedure, shortened: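 Test compound given s.c. 15 min before conditioning, in an unbiased three-chamber CPP. Male ICR mice, 8–10 weeks old, n = 8 per group. Baseline day 1: 5 min habituation, 15 min test. Then 3 days of twice-daily 20 min sessions, ≥5 h apart; test on day 5. Score: drug-paired-side time after minus before conditioning; mean ± SEM, p < 0.05 versus vehicle.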

[33] = target: δ opioid receptor (Homo sapiens, UniProt P41143); test: off-target radioligand binding assay; conditions: 10 μM
[34] = target: DAD4 (Homo sapiens, UniProt P21917); test: off-target radioligand binding assay; conditions: 10 μM
[35] = target: κ opioid receptor (Homo sapiens, UniProt P41145); test: off-target radioligand binding assay; conditions: 10 μM
[36] = test system: α4β2-nAChR; conditions: cited from earlier work
[37] = test system: α4α6β2-nAChRs; conditions: cited from earlier work
[38] = 10 μM (+) PHT or 100 μM (−) PHT compared to 10 μM nic response

α4β2*-nAChR, sequence (Q9ERK7 26-501): as the sequence (Q9ERK7 26-501) above
α4β2*-nAChR, sequence (O70174 31-629, further chain): as the sequence (O70174 31-629) above

For `O=c1cccc2n1CC1CC2CN(CCN2CC3CC(C2)c2cccc(=O)n2C3)C1` [CC4, 1,2-bis-N-Cystinylethane], the “effect on nicotine-induced self-administration and CPP” value [1] is given as “significantly reduced”.
In the case of `c1cnc2cc3c(cc2n1)[C@@H]1CNC[C@H]3C1` [varenicline, 6,7,8,9,10-Tetrahydro-6,10-methano-6H-pyyrazino[2,3-h][3]benzazepine], the “maximal efficacy at α4β2-nAChR” value [2] is given as […], the EC50 ([2]; read-out: EC50, α4β2*-nAChR-mediated [3H]DA release) is given as […] and the Ki [3] is given as 0.13 nM. The “Emax, α4β2*-nAChR” value [4] was […], the EC50 ([4]; read-out: EC50, α4β2*-nAChR-mediated [3H]DA-release) was […] and the “maximal efficacy at α6β2-nAChR” value [5] was 49%. The “Emax, α6β2*-nAChR” value [6] was 13%.
For Pyrido[3,4]homotropane [(−)-PHT], the “max (% nic) dopamine release, α6β2 in α5KO” value [7, 38] was 96%, the EC50 ([7]; read-out: EC50 dopamine release, α6β2 in α5KO, α5KO mice) was 2000 nM and the Ki [8] was 629 nM. For the same molecule, the “activity at off site targets in 62 receptor/enzyme screen (NovaScreen)” value [9] was “inactive”, the “activity in radioligand binding assay, DAD1” value [10] was “inactive” and the “activity in hypothermia test” value [11] was “inactive”. The “AD50, antagonism of antinociceptive effects of nicotine in the hot-plate test” value [12] was 0.8 µg/kg, the “antinociceptive (agonist) activity in hot-plate test” value [12] was “inactive” and the “activity in radioligand binding assay, 5HT2C” value [13] was “inactive”. The “activity in radioligand binding assay, DAD2” value [14] was “inactive”, the “max (% nic) dopamine release, sens α6β2” value [15] was 109% and the “blockade of nicotine-induced CPP” value [16] was “completely preventing nicotine preference”. The “activity in locomotor-activity test” value [17] was “inactive”, the “max (% nic) dopamine release, α4β2 in α5KO*” value [18, 38] was 10% and the EC50 ([18]; read-out: EC50 dopamine release, α4β2 in α5KO*, α5KO mice) was 700 nM. For the same molecule, the “activity in radioligand binding assay, DAT” value [19] was “inactive”, the “activity in radioligand binding assay, DAD3” value [20] was “inactive” and the “activity in radioligand binding assay, SERT” value [21] was “inactive”. The Ki [22] was 346 nM, the “max (% nic) dopamine release, res α4β2” value [23] was 17% and the “activity in radioligand binding assay, μ opioid receptor” value [24] was “inactive”. For the same molecule, the “antagonism (% of EC50 ACh remaining) α7” value ([25]; 100 μM compound, ACh 300 μM) was 84± 10%, the IC50 ([25]; read-out: antagonism, IC50 α7, vs EC50 ACh 300 μM) was 353000 ± 34000 nM and the “activity in tail-flick test given intrathecally” value ([26]; intrathecally 10 μg/mouse) was “inactive”. For the same molecule, the “AD50, antagonism of nicotine-induced antinociception in the tail-flick test” value ([26]; mouse) was 0.07 µg/kg, the “antinociceptive (agonist) activity in tail-flick test” value ([26]; mouse) was “inactive” and the “activity in radioligand binding assay, NET” value [27] was “inactive”. The “antagonist selectivity for α3β4- relative to α4β2-nAChR” value [28] was 3 fold, the “antagonist selectivity for α3β4- relative to α7-nAChR” value [28] was 11 fold and the “antagonism (% of EC50 ACh remaining) α3β4” value ([28]; 100 μM compound, ACh 200 μM) was 32 ± 3%. For the same molecule, the IC50 ([28]; read-out: antagonism, IC50 α3β4, vs EC50 ACh 200 μM) was 33000 ± 6000 nM, the “activity in radioligand binding assay, 5HT2A” value [29] was “inactive” and the “activity in radioligand binding assay, 5HT1A” value [30] was “inactive”. The “antagonism (% of EC50 ACh remaining) α4β2” value ([31]; 100 μM compound, ACh 70 μM) was 41 ± 4%, the IC50 ([31]; read-out: antagonism, IC50 α4β2, vs EC50 ACh 70 μM) was 99000 ± 13000 nM and the “induction of significant preference in the CPP test” value [32] was “ineffective”. The “activity in radioligand binding assay, δ opioid receptor” value [33] was “inactive”, the “activity in radioligand binding assay, DAD4” value [34] was “inactive” and the “activity in radioligand binding assay, κ opioid receptor” value [35] was “inactive”. The “activation of currents at α4β2-nAChR” value [36] was “did not activate currents”.
In the case of `CN1CCC[C@H]1c1cccnc1` [Nicotine, nicotine], the “partial agonist activity at α4α6β2-nAChRs” value [37] is listed as 70%.
